SIRT5 block: SIRT5 desuccinylase inhibitors, primary screen, biochemical, fluorescence imaging, single point, set 5 | NAD-dependent protein deacylase sirtuin-5, mitochondrial (Homo sapiens), Q9NXA8 | Purified SirT5, succinyl-peptide AMC, trypsin-coupled fluorescence | inhibition, % at 15 µM | 1.1% of 330,000 active | AID 652115, 2013; in the data active = inhibition above about 15%
Target sequence (Q9NXA8 whole entry, looked up): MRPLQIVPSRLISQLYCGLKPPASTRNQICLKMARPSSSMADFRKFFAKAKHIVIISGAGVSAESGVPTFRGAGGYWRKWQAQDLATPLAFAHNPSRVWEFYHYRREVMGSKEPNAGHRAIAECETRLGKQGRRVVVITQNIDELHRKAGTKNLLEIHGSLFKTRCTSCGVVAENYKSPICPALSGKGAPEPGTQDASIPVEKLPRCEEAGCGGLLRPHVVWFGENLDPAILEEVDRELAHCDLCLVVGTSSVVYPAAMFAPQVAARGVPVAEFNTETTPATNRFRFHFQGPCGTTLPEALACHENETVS
ERAP1 HTS inh: human ERAP1 aminopeptidase inhibitors, primary screen, biochemical, single point, plate reader; AID 652197, 2013; Endoplasmic reticulum aminopeptidase 1 (Homo sapiens), Q9NZ08; inhibition, % at 10.7 µM; recombinant ERAP1, Leu-AMC fluorescence, 60 min; 0.15% of 340,000 active;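 active = mean replicate inhibition of at least 30%, or all replicates individually reaching that 30% level; inactive = mean below 30% and not every replicate reaching it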;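 also: 0% = neutral control wells and 100% = L-leucinethiol positive control wells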
PGC1a acetyl inh: inhibitors of PGC1a acetylation signal, primary screen, cell-based, U2OS, AlphaScreen, inhibitor mode; AlphaScreen anti-acetyl-lysine; with virally co-expressed GCN5 acetyltransferase; inhibition, % at 15.6 µM; 0.17% of 350,000 active; AID 651687, 2012;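 active = every replicate shows inhibition of at least 40%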;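 also: 0% = neutral control wells and 100% = positive control wells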
FN deposit inh: inhibitors of fibronectin matrix deposition, primary screen, AH1F cells, Alexa488-fibronectin fluorescence, plate reader. AID 743247, 2014. AH1F fibroblasts, overnight. inhibition, % at 12.6 µM. 0.086% of 350,000 active;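 active = mean inhibition across replicates of 30% or more, regardless of how many single replicates reach that level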;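 also: positive control wells lacked labelled fibronectin entirely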
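Assay system: AH1F fibroblasts / Quantity: 10000 cells per well / Medium: DMEM plus 2% serum, read in PBS / Reagent: labelled fibronectin 24 nM / Dosing: single dose, pinned / Times: 1 h cell attachment, overnight exposure to compound and label / Signal: fluorescence, ex 485 nm, em 525 nm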
FGF22 binding: binders of human FGF22 protein, primary screen, FGF22 synaptogenesis inhibitor project, biophysical, thermal shift, single point; Fibroblast growth factor 22 (Homo sapiens), Q9HCT0; recombinant FGF22 thermal shift, SYPRO orange fluorescence; percent of sucrose octasulfate shift, DMSO zero; activity (Tm shift, normalised), % at 9.99 µM; 1.5% of 340,000 active;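 active = mean Tm shift, scaled 0 neutral to 100 positive control, at about 1.3% or above, every replicate too, limit read from the data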
Target sequence (Q9HCT0 whole entry, looked up): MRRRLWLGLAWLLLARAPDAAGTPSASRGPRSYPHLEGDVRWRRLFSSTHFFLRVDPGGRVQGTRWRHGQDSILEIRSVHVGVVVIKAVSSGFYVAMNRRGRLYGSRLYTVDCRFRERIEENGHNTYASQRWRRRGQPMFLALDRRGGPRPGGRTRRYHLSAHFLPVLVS
* marks the source's active call; other numbers are inactive results; / = no result given. Rows were chosen to be rich in hits. Some 2.2% of all compounds tested hit in one or more screens of this group.

SMILES | SIRT5 block | ERAP1 HTS inh | PGC1a acetyl inh | FN deposit inh | FGF22 binding
Cc1noc(C)c1NC(=O)Nc1ccc2c(c1)CC(=O)N([C@H](C)CO)C[C@H](C)[C@H](CN(C)Cc1ccc3c(c1)OCO3)O2 | 1 | -1 | -32 | / | 0
NS(=O)(=O)c1ccc(Cl)c(C(=O)Nc2ccccc2[N+](=O)[O-])c1 | 18* | 0 | / | -20 | 42
CCOc1ccccc1NC(=O)c1ccc2ccccc2c1 | -1 | -2 | 88* | -1 | 0
O=C(CCN1C(=O)/C(=C/c2ccco2)SC1=S)Nc1ccc(O)cc1C(=O)O | 48* | 6 | -5 | 1 | 0
COc1ccc2[nH]c(C)c(CCNC(=S)Nc3cc(C)ccc3C)c2c1 | -4 | -4 | -4 | 4 | 0
CC(=O)OC[C@H]1O[C@@H](n2ncc(=O)[nH]c2=O)[C@H](OC(C)=O)[C@@H]1OC(C)=O | / | / | -23 | / | /
CCN1C(=O)Nc2cccc3cccc1c23 | 0 | -1 | / | 4 | 0
CN(C)C(=O)c1cc(C(=O)c2ccc(C(F)(F)F)cc2F)c[nH]1 | 34* | -1 | 13 | -2 | 0
C[C@H]1CN([C@@H](C)CO)C(=O)c2cc(-c3ccncc3)cnc2O[C@H]1CN(C)C(=O)C1CCC1 | / | / | -10 | / | /
O=C(C[C@@H]1CC[C@@H](NC(=O)c2ccccc2)[C@H](CO)O1)NCCc1ccncc1 | -1 | -1 | -6 | -4 | 0
COc1ccc(NC(=O)[C@@H](NC(N)=O)C(C)C)cc1Cl | -2 | -1 | / | 6 | 44*
CCCNC(=O)N1CC2(C1)[C@H](c1ccccc1)[C@H](CO)N2C(=O)C1CCC1 | -1 | -2 | 1 | -3 | /
O=C(N/C(=C/c1ccccc1)C(=O)N1CCOCC1)c1ccc([N+](=O)[O-])cc1 | 14 | -1 | / | 10 | 0
CCC(=O)Nc1ccc2c(c1)C(=O)N(C)C[C@H](OC)[C@H](C)CN(Cc1ccccn1)[C@@H](C)CO2 | -2 | 3 | -2 | -14 | 0
Nc1cc(C(=O)OCC(=O)NCc2ccc(F)cc2)ccc1Cl | -4 | -1 | / | 8 | 44*
COc1cccc(S(=O)(=O)N2C[C@H](O)COC[C@@H]3O[C@H](CC(=O)N4CCN(C)CC4)CC[C@H]32)c1 | 0 | 1 | 8 | -3 | 0
O=C(CN1C(=O)NC2(CCCCC2)C1=O)Nc1cccc(S(=O)(=O)N2CCOCC2)c1 | -1 | 13 | -15 | -2 | 0
CCN(CC)C(=O)[C@H]1C[C@H](CC(=O)NCc2cccc(C(F)(F)F)c2)C(=O)N2CCc3c([nH]c4cc(CCC(=O)N(C)C)ccc34)[C@]12C | -6 | 2 | -20 | -10 | 0
Cc1noc(C)c1NC(=O)N(C)C[C@@H]1Oc2ccc(NC(=O)NC3CCCCC3)cc2CC(=O)N([C@H](C)CO)C[C@@H]1C | 0 | 1 | 5 | / | 0
O=C1CN(S(=O)(=O)c2cccc(F)c2)C[C@@H]2[C@H](c3ccc(-c4ccccc4)cc3)[C@H](CO)N12 | 3 | -2 | 1 | / | /
CS(=O)(=O)N1CCN=C1SCc1ccc([N+](=O)[O-])cc1 | -5 | -2 | / | -7 | 43*
Cc1ccc(NC(=O)COC(=O)CCC(=O)c2cccs2)c(C)c1 | -3 | 3 | 1 | 3 | 0
C[C@@H]1CN([C@H](C)CO)C(=O)Cc2cc(NS(=O)(=O)c3cccs3)ccc2O[C@H]1CN(C)C(=O)Nc1ccc(F)cc1 | -2 | -2 | 12 | / | 0
C[C@@H]1CCCCO[C@H](CN(C)S(=O)(=O)c2ccc(Cl)cc2)[C@H](C)CN([C@H](C)CO)C(=O)c2cc(NS(=O)(=O)c3ccc(Cl)cc3)ccc2O1 | / | / | -12 | 12 | 30*
O=S(=O)(O)c1ccc(NN=Cc2ccccc2O)cc1 | / | 4 | -3 | -3 | 44*
SMILES | SIRT5 block | ERAP1 HTS inh | PGC1a acetyl inh | FN deposit inh | FGF22 binding
Nc1nc(SCC(=O)NCc2ccccc2)n[nH]1 | -4 | 2 | / | / | /
Cc1noc(C)c1S(=O)(=O)Nc1ccc2c(c1)CC(=O)N([C@@H](C)CO)C[C@H](C)[C@H](CN(C)Cc1ccc(-c3ccccc3)cc1)O2 | -1 | 3 | 6 | / | 0
C[n+]1cccc(/C=N/NC(=O)CC23CC4CC(CC(C4)C2)C3)c1 | 0 | 96* | 9 | -1 | 0
Clc1ccc(-c2cc(COc3ccccc3)on2)cc1 | -2 | 4 | -1 | / | 43*
C[C@H](NC(=O)[C@H](Cc1ccccc1)n1c(=O)[nH]c2ccccc2c1=O)C(=O)N1CCC(C(=O)O)CC1 | 15* | -2 | -1 | / | 0
CCC(C)NC(=S)N1CCN(Cc2ccc3c(c2)OCO3)CC1 (stereo not given) | -2 | 3 | -6 | -6 | 43*
COc1ccccc1CN1[C@@H](CO)[C@@H](c2ccccc2)C12CN(C(C)=O)C2 | -1 | 1 | 0 | / | 0
Fc1ccc(-c2nnc3n2CCCCC3)cc1 | 17* | -6 | 9 | 2 | 0
COc1ccc(NC(=O)Nc2ccc3c(c2)C(=O)N([C@H](C)CO)C[C@H](C)[C@H](CN(C)S(=O)(=O)c2ccc(F)cc2)OCCCC[C@@H](C)O3)cc1 | 1 | 0 | -4 | -12 | -1
Cc1sc(NC(=O)c2ccco2)c(C(=O)c2ccc(Cl)cc2)c1C | 16* | 2 | / | -13 | 0
CC(=O)Nc1cccc(NC(=O)Nc2ccc(F)cc2F)c1 | -3 | 0 | / | 5 | 0
CC(C)(C)NC(=O)c1nn(Cc2ccccc2)c(=O)c2ccccc12 | 1 | 3 | 2 | -3 | 43*
CCOC(=O)C(=O)N/N=C(/c1ccccc1)c1ccc(OC)cc1 | -2 | 3 | 3 | 10 | 0
C[C@@H]1CN([C@H](C)CO)C(=O)c2cc(NS(=O)(=O)c3cn(C)cn3)ccc2O[C@@H](C)CCCCO[C@H]1CN(C)Cc1ccncc1 | -4 | 2 | 30 | / | 0
COc1ccc(S(=O)(=O)N(C)C[C@H]2OCCCC[C@@H](C)Oc3ccc(NS(=O)(=O)c4ccc(F)cc4)cc3C(=O)N([C@@H](C)CO)C[C@H]2C)cc1 | 18* | 1 | 0 | -4 | 0
COc1ccc(N(C(=O)CCl)C(C(=O)NCCc2ccccc2)c2cccs2)cc1 (stereo not given) | 2 | 3 | 61* | 25 | 43*
C=C1c2cccc(O)c2C(O)=C2C(=O)[C@]3(O)C(O)=C(C(N)=O)C(=O)[C@@H](N(C)C)[C@@H]3[C@@H](O)[C@H]12 | / | 35* | -14 | / | 0
CN1C(=O)c2cc(NC(=O)Nc3ccccc3)ccc2OC[C@@H]2O[C@@H](CC(=O)NC3CCC3)CC[C@H]21 | 6 | 0 | 19 | -2 | 0

Source: PubChem (Broad Institute)
